Results from different studies.
Protocols differ between the studies behind these lines.
Target: Serine/threonine-protein kinase pim-3 (PIM3, Homo sapiens, UniProt Q86V86)

SMILES	effect on	mode	technique	concentration	measurement	value
Nc1ncnc2occ(-c3ccc(NC(=O)Nc4cc(C(F)(F)F)ccc4F)cc3)c12	cell-free assay	inhibitor		20 µM	remaining signal	79%
CS(=O)(=O)N1CCCC(NC(=O)[C@H](CCC2CCCCC2)NC(=O)c2ccc(CNC(=O)c3cnc4ccccn34)cc2)C1 (stereo partly shown)	cell-free assay		competition with immobilised ligand	0.1 µM	remaining binding	99%
COc1cc(Cl)c(C(=O)N[C@@H](CN[C@H]2CC[C@@H](N)CC2)Cc2ccc(C#N)cc2)cc1-c1ccc(CN[C@H](C)c2ccc(C)cc2)o1	enzyme activity	inhibitor		1 µM	remaining activity	84%
O=C(Nc1cnn(-c2csc(C(=O)NC3COC3)c2)c1)Nc1c(F)cccc1Cl	enzyme activity	inhibitor		5 µM	remaining activity	73.9%
O=C1Nc2ccc(Cl)cc2C1=Cc1cc(Cl)c(O)c(Cl)c1	cell-free assay			0.5 µM	remaining signal	14.5%
CC(C)(C)C(=O)c1sc(NC2CCCCC2)nc1N	enzyme activity	inhibitor		10 µM	remaining activity	82%
CCC(=O)N[C@H]1CC[C@@H](C(=O)N(C)c2ccc(-c3nc4ccccc4o3)cc2)C1	cell-free assay		competition with immobilised ligand	1 µM	remaining binding	100%
Cc1ccc(C(=O)NCc2ccsc2)cc1C#Cc1cn(C(C)C)c2ncnc(N)c12	enzyme activity	inhibitor		1 µM	activity vs control	85%
CN(C)C(=O)Cn1cc(-c2nc([C@@](C)(c3ccc(-c4cnc(N)nc4)cc3)C3CC3)no2)cn1	cell-free assay		competition with immobilised ligand	1 µM	remaining binding	96%
CCN(CC)CCNC(=O)c1c(C)[nH]c(/C=C2\C(=O)Nc3ccc(F)cc32)c1C	enzyme activity	inhibitor		0.3 µM	inhibition	-17%
FC(F)(F)c1ccc2c(c1)nc(-c1cccnc1)n2C1CC1	cell-free assay		competition with immobilised ligand	1 µM	remaining binding	100%
CC(C)(O)[C@H]1CC[C@H](Nc2ccc3ncc(-c4cccc(C(F)(F)F)c4)n3n2)CC1	enzyme activity	inhibitor		1 µM	remaining activity	3.14%
COc1cc(Nc2cnc(C#N)c(O[C@H](C)CN(C)C)n2)ncc1-c1cnn(C)c1	enzyme activity	inhibitor	radiometric	10 µM	remaining activity	17%
N#CCCc1ccc2c(c1)-c1[nH]c3ccc([N+](=O)[O-])cc3c1CC(=O)N2	cell-free assay			0.5 µM	remaining signal	70.9%
O=c1nc(-c2ccccn2)sc2ccccc12	binding		competition with immobilised ligand	1 µM	remaining binding	100%
CC(C)(C)c1nc2c(s1)c1nc(N)ncc1c1ccc(NS(=O)(=O)c3c(F)cccc3F)c(F)c12	enzyme activity	inhibitor	radiometric	1 µM	remaining activity	105%
O=C(CSc1nc2nccnc2c(=O)n1CCc1ccccc1)Nc1nccs1	enzyme activity	inhibitor		10 µM	inhibition	-7%
O=C(NCc1ncc(C(F)(F)F)cc1Cl)c1ccc2c(c1)C1(CCS(=O)(=O)CC1)[C@H](C1CC1)N2S(=O)(=O)c1ccc(F)cc1	cell-free assay		competition with immobilised ligand	1 µM	remaining binding	100%
Cc1cnc(NC2CCOCC2)nc1-n1cnc(C(=O)NC(CN)c2cc(F)cc(Cl)c2)c1 (stereo not shown)	enzyme activity	inhibitor	radiometric	1 µM	remaining activity	95%
O=C(O)[C@H]1[C@H](Cn2nnc3ccccc3c2=O)CC[C@@H]1C(=O)c1ccc(OCCC2CCOCC2)cc1	cell-free assay		competition with immobilised ligand	1 µM	remaining binding	86%
COc1cc(/C=C/C(=O)CC(=O)/C=C/c2ccc(O)c(OC)c2)ccc1O	enzyme activity	inhibitor		1 µM	activity vs control	12%
Cn1c(=O)n(-c2ccc(C(C)(C)C#N)cc2)c2c3cc(-c4cnc5ccccc5c4)ccc3ncc21	enzyme activity	inhibitor		10 µM	remaining activity	87%
Cc1cc(NC(=O)c2cccc3cc(-c4cccc5[nH]nc(N)c45)ccc23)ccc1F	enzyme activity	inhibitor		0.1 µM	activity vs control	113%
COc1cc2c(N3CCN(C(=O)Nc4ccc(OC(C)C)cc4)CC3)ncnc2cc1OCCCN1CCCCC1	cell-free assay			0.5 µM	remaining signal	100%
O=C(N1CCS(=O)(=O)CC1)N1C[C@H](c2ccc(OC(F)(F)F)cc2)C[C@H](c2nc(C3CC3)no2)C1	cell-free assay		competition with immobilised ligand	1 µM	remaining binding	100%
Nc1nc(Nc2ccccc2)sc1C(=O)c1c(F)cccc1F	enzyme activity	inhibitor		10 µM	remaining activity	69%
CNC(=O)c1cc(Oc2ccc(NC(=O)Nc3ccc(Cl)c(C(F)(F)F)c3)cc2)ccn1	enzyme activity	inhibitor		0.3 µM	inhibition	-12%
CCCOc1ccc(OC)c(F)c1C(=O)c1ccc(C(=O)N[C@@H]2CNC[C@H]2NC(=O)c2ccc3[nH]ncc3c2)cc1	enzyme activity	inhibitor		10 µM	remaining activity	97%
